Assay results taken from ChEMBL document CHEMBL1153581, “Synthesis, antiviral and anticancer activity of some novel thioureas derived from N-(4-nitro-2-phenoxyphenyl)-methanesulfonamide” (Eur J Med Chem, 2009).
Values after ≈ are worked out from the molar mass of the structure shown.

Assays:
Coxsackievirus B4 [1] = assay: Antiviral activity against Coxsackievirus B4 infected in human HeLa cells assessed as protection against virus-induced cytopathogenicity; type: functional; conditions: Enterovirus B
Human respirovirus 3 = assay: Antiviral activity against Parainfluenza-3 virus infected in african green monkey Vero cells assessed as protection against virus-induced cytopathogenicity; type: functional
[2] = Cytotoxicity against Cytomegalovirus infected HEL cells assessed as reduction in cell growth; type: cell-based; conditions: human
Human betaherpesvirus 5 = assay: Antiviral activity against Cytomegalovirus AD169 infected in HEL cells assessed as reduction in virus plaque formation; type: functional, organism-based; conditions: Human betaherpesvirus 5, AD169, HEL
Summary of the method: (§1)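 Plaque reduction in HEL cells against CMV (AD-169, Davis) or VZV (TK⁺ OKA, TK⁻ 07/1), using a virus input of 20 PFU. EC50 is the concentration that reduced plaque formation by 50%.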

Coxsackievirus B4 [3] = assay: Antiviral activity against Coxsackievirus B4 infected in african green monkey Vero cells assessed as protection against virus-induced cytopathogenicity; type: functional; conditions: Enterovirus B
[4] = test system: Human immunodeficiency virus 1; assay: Antiviral activity against HIV-1 3B infected human MT4 cells assessed as protection against virus-induced cytopathogenicity; type: functional, organism-based; conditions: Human immunodeficiency virus 1, 3B
Summary of the method: (§2)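 HIV-1 (IIIB) or HIV-2 (ROD) infection of MT-4 cells, scored as protection against virus-induced cytopathicity. IC50 was derived from protection.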

Human alphaherpesvirus 1 [5] = assay: Antiviral activity against HSV1 KOS infected in HEL cells assessed as protection against virus-induced cytopathogenicity; type: functional; conditions: Human alphaherpesvirus 1, KOS
[6] = test system: Vesicular stomatitis virus; assay: Antiviral activity against Vesicular stomatitis virus infected in human HeLa cells assessed as protection against virus-induced cytopathogenicity; type: functional
Human alphaherpesvirus 3 [7] = assay: Antiviral activity against thymidine kinase deficient Varicella Zoster Virus 07/1 infected in HEL cells assessed as reduction in virus plaque formation; type: functional, organism-based; conditions: Human alphaherpesvirus 3, 07/1, HEL; summary of the method: as §1
[8] = Cytotoxicity against african green monkey Vero cells assessed as change in cell morphology; type: cell-based; conditions: chlorocebus sabaeus
Summary of the method: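 Vero cell cultures were used for the broad-spectrum antiviral screen. The MCC endpoint is the lowest concentration that causes a microscopically detectable alteration of cell morphology. Activity was called when 5 × MIC < MCC.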

[9] = test system: Mammalian orthoreovirus 1; assay: Antiviral activity against Reovirus 1 infected in african green monkey Vero cells assessed as protection against virus-induced cytopathogenicity; type: functional
Cytomegalovirus = assay: Antiviral activity against Cytomegalovirus Davis infected in HEL cells assessed as reduction in virus plaque formation; type: functional, organism-based; conditions: Human betaherpesvirus 5, Davis; summary of the method: as §1
Sindbis virus = assay: Antiviral activity against Sindbis virus infected in african green monkey Vero cells assessed as protection against virus-induced cytopathogenicity; type: functional
Human alphaherpesvirus 3 [10] = assay: Antiviral activity against Varicella Zoster Virus OKA infected in HEL cells assessed as reduction in virus plaque formation; type: functional, organism-based; conditions: Human alphaherpesvirus 3, OKA; summary of the method: as §1
HeLa = assay: Cytotoxicity against human HeLa cells assessed as change in cell morphology; type: functional
Summary of the method: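 The minimum cytotoxic concentration (MCC) is the concentration causing a microscopically detectable alteration of cell morphology in the uninfected host cell culture.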

[11] = Cytotoxicity against Varicella Zoster Virus infected human […] cells assessed as change in cell morphology; type: cell-based
[12] = test system: Vesicular stomatitis virus; assay: Antiviral activity against sVesicular stomatitis virus infected in HEL cells assessed as protection against virus-induced cytopathogenicity; type: functional
Punta Toro virus = assay: Antiviral activity against Punta Toro virus infected in african green monkey Vero cells assessed as protection against virus-induced cytopathogenicity; type: functional
Human alphaherpesvirus 2 = assay: Antiviral activity against Herpes simplex virus 2 infected in HEL cells assessed as protection against in virus-induced cytopathogenicity; type: functional
[13] = Cytotoxicity against HIV-1 3B infected human MT4 cells; type: cell-based; conditions: HIV-1 3B-infected MT4 cells
[14] = test system: Respiratory syncytial virus; assay: Antiviral activity against RSV infected in human HeLa cells assessed as protection against virus-induced cytopathogenicity; type: functional
[15] = Cytotoxicity against HEL cells assessed as change in cell morphology; type: cell-based; conditions: human
Summary of the method: (§3)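 HEL cell cultures examined under the microscope. Minimal cytotoxic concentration (MCC) is the concentration that causes a microscopically detectable alteration of cell morphology. Compounds were tested at subtoxic concentrations alongside the antiviral tests.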

[16] = test system: Human immunodeficiency virus 2; assay: Antiviral activity against HIV-2 ROD infected human MT4 cells assessed as protection against virus-induced cytopathogenicity; type: functional, organism-based; conditions: Human immunodeficiency virus 2, ISOLATE ROD; summary of the method: as §2
Human alphaherpesvirus 1 [17] = assay: Antiviral activity against acyclovir-resistant thymidine kinase-deficient HSV1 KOS infected in human HEL cells assessed as protection against virus-induced cytopathogenicity; type: functional; conditions: Human alphaherpesvirus 1, KOS
[18] = Cytotoxicity against Varicella Zoster Virus infected human […] cells assessed as reduction in cell growth; type: cell-based
[19] = Cytotoxicity against Cytomegalovirus infected HEL cells assessed as change in cell morphology; type: cell-based; conditions: human; summary of the method: as §3

| SMILES | MIC50 (Coxsackievirus B4 [1]) | MIC50 (Human respirovirus 3) | CC50 [2] | EC50 (Human betaherpesvirus 5) | MIC50 (Coxsackievirus B4 [3]) | IC50 [4] | MIC50 (Human alphaherpesvirus 1 [5]) | MIC50 [6] | EC50 (Human alphaherpesvirus 3 [7]) | MCC [8] | MIC50 [9] | EC50 (Cytomegalovirus) | MIC50 (Sindbis virus) | MCC (HeLa) | MIC50 [12] | MIC50 (Punta Toro virus) | MIC50 (Human alphaherpesvirus 2) | MIC50 [14] | MCC [15] | MIC50 (Human alphaherpesvirus 1 [17]) | further results |
| --- | --- | --- | --- | --- | --- | --- | --- | --- | --- | --- | --- | --- | --- | --- | --- | --- | --- | --- | --- | --- | --- |
| CCCNC(=S)Nc1ccc(NS(C)(=O)=O)c(Oc2ccccc2)c1 | > 40 mg/L | > 8 mg/L | 56 mg/L (≈ 148 µM) | 54.7 mg/L (≈ 144 µM) | > 8 mg/L | > 89.3 mg/L | > 40 mg/L | > 40 mg/L | > 20 mg/L | 40 µg/mL | > 8 mg/L | 54.7 mg/L (≈ 144 µM) | > 8 mg/L | 200 µg/mL | > 40 mg/L | > 8 mg/L | > 40 mg/L | 40 mg/L (≈ 105 µM) | 200 µg/mL | > 40 mg/L | EC50 (Human alphaherpesvirus 3 [10]): > 20 mg/L; CC50 [11]: 100 mg/L (≈ 263 µM); CC50 [13]: 89.3 mg/L (≈ 235 µM); IC50 [16]: > 89.3 mg/L; CC50 [18]: 56 mg/L (≈ 148 µM); CC50 [19]: > 100 mg/L |
| CNC(=S)Nc1ccc(NS(C)(=O)=O)c(Oc2ccccc2)c1 | > 100 mg/L | > 100 mg/L | – | – | > 100 mg/L | > 125 mg/L | > 100 mg/L | 100 mg/L (≈ 285 µM) | – | > 100 µg/mL | > 100 mg/L | – | > 100 mg/L | > 100 µg/mL | > 100 mg/L | > 100 mg/L | > 100 mg/L | > 100 mg/L | > 100 µg/mL | > 100 mg/L | CC50 [13]: > 125 mg/L; IC50 [16]: > 125 mg/L |
| C=CCNC(=S)Nc1ccc(NS(C)(=O)=O)c(Oc2ccccc2)c1 | > 40 mg/L | ≥ 24 mg/L | 82.4 mg/L (≈ 218 µM) | 54.7 mg/L (≈ 145 µM) | > 40 mg/L | > 87.2 mg/L | > 40 mg/L | > 40 mg/L | 49 mg/L (≈ 130 µM) | 200 µg/mL | > 40 mg/L | 54.7 mg/L (≈ 145 µM) | > 40 mg/L | 200 µg/mL | > 40 mg/L | > 40 mg/L | > 40 mg/L | 40 mg/L (≈ 106 µM) | 200 µg/mL | > 40 mg/L | EC50 (Human alphaherpesvirus 3 [10]): 58.5 mg/L (≈ 155 µM); CC50 [11]: > 100 mg/L; CC50 [13]: 101 mg/L (≈ 269 µM); IC50 [16]: > 12.8 mg/L; CC50 [18]: 82.4 mg/L (≈ 218 µM); CC50 [19]: > 100 mg/L |
| CS(=O)(=O)Nc1ccc(NC(=S)NCCc2ccc(Cl)cc2)cc1Oc1ccccc1 | > 20 mg/L | > 20 mg/L | – | – | > 20 mg/L | > 14.8 mg/L | > 100 mg/L | > 20 mg/L | – | 100 µg/mL | > 20 mg/L | – | > 20 mg/L | 100 µg/mL | > 100 mg/L | > 20 mg/L | > 100 mg/L | > 20 mg/L | > 100 µg/mL | > 100 mg/L | CC50 [13]: 14.8 mg/L (≈ 31.2 µM); IC50 [16]: > 14.8 mg/L |
| CS(=O)(=O)Nc1ccc(NC(=S)NCc2ccccc2)cc1Oc1ccccc1 | > 8 mg/L | > 8 mg/L | 45.2 mg/L (≈ 106 µM) | > 4 mg/L | > 8 mg/L | 20.1 mg/L (≈ 47.1 µM) | > 8 mg/L | > 8 mg/L | > 4 mg/L | 40 µg/mL | > 8 mg/L | > 4 mg/L | > 8 mg/L | 40 µg/mL | > 8 mg/L | > 8 mg/L | > 8 mg/L | > 8 mg/L | 40 µg/mL | > 8 mg/L | EC50 (Human alphaherpesvirus 3 [10]): > 4 mg/L; CC50 [11]: 20 mg/L (≈ 46.8 µM); CC50 [13]: 61.6 mg/L (≈ 144 µM); IC50 [16]: > 18.3 mg/L; CC50 [18]: 45.2 mg/L (≈ 106 µM); CC50 [19]: 20 mg/L (≈ 46.8 µM) |
| Nc1ncnc2c1ncn2C[C@H](O)CO [(S)-DHPA] | 150 mg/L (≈ 717 µM) | 50 mg/L (≈ 239 µM) | – | – | > 250 mg/L | – | – | 150 mg/L (≈ 717 µM) | – | > 250 µg/mL | 250 mg/L (≈ 1190 µM) | – | > 250 mg/L | > 250 µg/mL | – | > 250 mg/L | – | > 250 mg/L | – | – | – |
| Nc1nc2c(ncn2COCCO)c(=O)[nH]1 [ACYCLOVIR] | – | – | – | – | – | – | – | – | – | – | – | – | – | – | > 250 mg/L | – | 0.4 mg/L (≈ 1.78 µM) | – | > 250 µg/mL | 50 mg/L (≈ 222 µM) | – |
| O=c1[nH]c(=O)n([C@H]2C[C@H](O)[C@@H](CO)O2)cc1/C=C/Br [BRIVUDINE] | > 250 mg/L | > 250 mg/L | – | – | > 250 mg/L | – | – | > 250 mg/L | – | > 250 µg/mL | > 250 mg/L | – | > 250 mg/L | > 250 µg/mL | > 250 mg/L | > 250 mg/L | 10 mg/L (≈ 30 µM) | > 250 mg/L | > 250 µg/mL | > 250 mg/L | – |
| Nc1ccn(C[C@@H](CO)OCP(=O)(O)O)c(=O)n1.O.O [CIDOFOVIR] | – | – | 57 mg/L | 0.24 mg/L | – | – | – | – | 12.6 mg/L | – | – | 0.37 mg/L | – | – | – | – | – | – | – | – | EC50 (Human alphaherpesvirus 3 [10]): 0.0095 mg/L; CC50 [11]: > 50 mg/L; CC50 [18]: 244 mg/L; CC50 [19]: 400 mg/L |
| Nc1nc2c(ncn2COC(CO)CO)c(=O)[nH]1 [GANCICLOVIR] | – | – | 80 mg/L (≈ 313 µM) | 1.4 mg/L (≈ 5.49 µM) | – | – | 0.032 mg/L (≈ 0.125 µM) | – | 15 mg/L (≈ 58.8 µM) | – | – | 1.7 mg/L (≈ 6.66 µM) | – | – | > 100 mg/L | – | 0.0064 mg/L (≈ 0.0251 µM) | – | > 100 µg/mL | 2.4 mg/L (≈ 9.4 µM) | EC50 (Human alphaherpesvirus 3 [10]): 1 mg/L (≈ 3.92 µM); CC50 [11]: > 50 mg/L; CC50 [18]: 190 mg/L (≈ 744 µM); CC50 [19]: 400 mg/L (≈ 1570 µM) |
| NC(=O)c1ncn([C@@H]2O[C@H](CO)[C@@H](O)[C@H]2O)n1 [RIBAVIRIN] | 150 mg/L (≈ 614 µM) | 150 mg/L (≈ 614 µM) | – | – | > 250 mg/L | – | 250 mg/L (≈ 1020 µM) | 30 mg/L (≈ 123 µM) | – | > 250 µg/mL | 150 mg/L (≈ 614 µM) | – | > 250 mg/L | > 250 µg/mL | 150 mg/L (≈ 614 µM) | 250 mg/L (≈ 1020 µM) | 250 mg/L (≈ 1020 µM) | 50 mg/L (≈ 205 µM) | > 250 µg/mL | > 250 mg/L | – |
